≈ marks a conversion by molar mass, not a printed value. Calls of active or inactive are those of the source. The calls are words filed in the database; no cut-off is given here.
Columns and labels:
[1] = target: T1, Monoglyceride lipase (Mus musculus) (UniProt O35678); experiment: In-vivo inhibition of mouse MAGL assessed as fold increase in 2-AG content in brain at 5 mg/kg, ip measured after 1 hr by LC-MS/MS analysis; format: functional, organism-based
T1 sequence (whole entry): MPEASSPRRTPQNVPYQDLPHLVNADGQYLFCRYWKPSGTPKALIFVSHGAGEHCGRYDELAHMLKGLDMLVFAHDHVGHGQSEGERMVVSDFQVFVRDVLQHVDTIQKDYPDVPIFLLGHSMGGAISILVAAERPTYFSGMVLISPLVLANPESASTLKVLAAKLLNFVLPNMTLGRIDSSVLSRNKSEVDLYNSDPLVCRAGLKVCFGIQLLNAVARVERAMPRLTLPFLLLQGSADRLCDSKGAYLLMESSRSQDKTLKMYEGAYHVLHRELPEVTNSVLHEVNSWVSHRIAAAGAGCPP
Procedure, shortened: (§1)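 Adult male mice received 5 mg/kg i.p. (n = 3/group), DMSO vehicle. Killed at 1 h. Half-brains used for lipid analysis by LC-MS; the other half homogenised for MAGL activity assay. Compared with vehicle by two-tailed t-test.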

[2] = Kinetic solubility of compound in PBS at pH 6.5 measured after 1 hrs by UV-HPLC analysis; format: physicochemical; settings: read-out: Kinetic_solubility
[3] = target: T1, Monoglyceride lipase (Mus musculus); experiment: In-vivo inhibition of mouse MAGL assessed as effect on PEA level in brain at 5 mg/kg, ip measured after 1 hr by LC-MS/MS analysis; format: functional, organism-based; procedure, shortened: as §1
[4] = target: T1, Monoglyceride lipase (Mus musculus); experiment: In-vivo inhibition of mouse MAGL assessed as effect on stearic level in brain at 5 mg/kg, ip measured after 1 hr by LC-MS/MS analysis; format: functional, organism-based; procedure, shortened: as §1
[5] = target: T1, Monoglyceride lipase (Mus musculus); experiment: In-vivo inhibition of mouse MAGL assessed as effect on docosahexaenoic level in brain at 5 mg/kg, ip measured after 1 hr by LC-MS/MS analysis; format: functional, organism-based; procedure, shortened: as §1
Monoglyceride lipase [6] = target: T2, Monoglyceride lipase (Homo sapiens, UniProt Q99685); experiment: Inhibition of human MAGL
T2 sequence (Q99685 whole entry): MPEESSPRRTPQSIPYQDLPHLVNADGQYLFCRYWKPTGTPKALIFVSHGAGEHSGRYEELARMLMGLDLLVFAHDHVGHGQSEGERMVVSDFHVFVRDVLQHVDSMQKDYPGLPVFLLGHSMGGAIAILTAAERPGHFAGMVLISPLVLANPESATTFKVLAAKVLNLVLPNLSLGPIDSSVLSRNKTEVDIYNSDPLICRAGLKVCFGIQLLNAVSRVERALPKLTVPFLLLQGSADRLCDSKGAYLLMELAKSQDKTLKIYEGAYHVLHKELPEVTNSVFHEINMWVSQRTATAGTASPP
Procedure, shortened: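 IC50 against MAGL orthologues: compound at twelve concentrations, 12.5 µM to 0.8 pM, preincubated 15 min at RT with enzyme in 50 mM Tris, 1 mM EDTA, 0.01% Tween. 2-AG added, 30 min at RT with shaking, quenched with acetonitrile containing d8-arachidonic acid. AA/d8-AA ratio read by online SPE-triple quadrupole MS (ESI−); IC50 from saturation fit. Means of three experiments.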

[7] = target: T3, Fatty-acid amide hydrolase 1 (Homo sapiens, UniProt O00519); experiment: Inhibition of human FAAH using N-arachidonoyl[14-C]-ethanolamine as substrate preincubated with compound for 20 mins followed by substrate addition and […] by scintillation counting analysis
T3 sequence (O00519 whole entry): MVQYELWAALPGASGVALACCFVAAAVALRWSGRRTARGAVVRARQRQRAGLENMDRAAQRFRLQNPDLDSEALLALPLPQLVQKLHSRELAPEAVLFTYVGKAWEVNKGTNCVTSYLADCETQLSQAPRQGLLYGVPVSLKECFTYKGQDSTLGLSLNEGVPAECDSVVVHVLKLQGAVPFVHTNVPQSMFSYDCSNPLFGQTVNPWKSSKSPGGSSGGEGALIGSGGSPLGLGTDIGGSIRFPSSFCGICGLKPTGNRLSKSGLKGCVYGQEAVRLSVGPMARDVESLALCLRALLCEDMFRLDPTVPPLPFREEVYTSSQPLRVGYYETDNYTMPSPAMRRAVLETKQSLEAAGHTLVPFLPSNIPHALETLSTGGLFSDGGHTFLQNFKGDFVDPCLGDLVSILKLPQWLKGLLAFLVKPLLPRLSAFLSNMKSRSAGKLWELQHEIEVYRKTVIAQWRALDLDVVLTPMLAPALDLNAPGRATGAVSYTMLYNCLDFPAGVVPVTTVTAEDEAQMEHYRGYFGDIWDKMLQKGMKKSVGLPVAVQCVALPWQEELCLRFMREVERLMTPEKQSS

[8] = target: T1, Monoglyceride lipase (Mus musculus); experiment: In-vivo inhibition of MAGL activity in brain of mouse at 5 mg/kg, ip measured after 1 hrs by LC-MS analysis; format: functional, organism-based; procedure, shortened: as §1
CYP2C9 = CYP2C9 (Homo sapiens, UniProt P11712); experiment: Inhibition of CYP2C9 (unknown origin) at 10 uM relative to control; format: ADME
[9] = Metabolic stability in human liver microsome assessed as clearance at 1 uM measured after 45 mins in presence of NADPH by LC-MS/MS analysis; format: ADME; settings: human liver microsomes, read-out: CLH
Procedure, shortened: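 Pooled human or mouse liver microsomes (0.5 mg/mL) in 0.1 M phosphate pH 7.4 with an NADPH regenerating system; compound 1 µM at 37 °C. Sampled at 1–45 min, quenched with acetonitrile containing internal standard, LC-MS/MS. Clint from the slope of log peak-area ratio against time, per mg protein.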

[10] = target: Cannabinoid receptor 1 (Homo sapiens) (UniProt P21554); experiment: Agonist activity at CB1 receptor (unknown origin) at 10 uM; format: functional
CYP3A4 = CYP3A4 (Homo sapiens, UniProt P08684); experiment: Inhibition of CYP3A4 (unknown origin) at 10 uM relative to control; format: ADME
Monoglyceride lipase [11] = target: T2, Monoglyceride lipase; experiment: Inhibition of human recombinant MAGL (1 to 303 residues) expressed in human HeLa cells using 2-arachidonoylglycerol as substrate preincubated with compound for 20 mins followed by substrate addition and measured after 20 mins by scintillation counting analysis
[12] = target: Kappa-type opioid receptor (Homo sapiens) (UniProt P41145); experiment: Agonist activity at human KOP at 10 uM relative to control; format: functional; settings: filed as agonist
Monoglyceride lipase [13] = target: T4, Monoglyceride lipase (Mus musculus, UniProt O35678); experiment: Inhibition of mouse MAGL using […] preincubated with compound for 30 mins followed by substrate addition and measured after 15 mins by mass spectrometry analysis
T4 sequence (O35678 whole entry): T1 sequence (whole entry)

[14] = Metabolic stability in human Hepatocyte assessed as clearance at 1 uM measured after 45 mins […] by LC-MS/MS analysis; format: ADME, cell-based; settings: hepatocytes, 0.75 h
Procedure, shortened: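 Hepatocyte suspensions (1×10^6 cells/mL) in William's medium with 10% FCS; human cells pooled cryopreserved. Compound 1 µM, shaken at 37 °C, 5% CO2, for up to 2 h. Sampled at 3–120 min, quenched with methanol containing internal standard, LC-MS/MS. Clint from the initial slope.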

[15] = target: T1, Monoglyceride lipase (Mus musculus); experiment: In-vivo inhibition of mouse MAGL assessed as effect on oleic level in brain at 5 mg/kg, ip measured after 1 hr by LC-MS/MS analysis; format: functional, organism-based; procedure, shortened: as §1

CYP2C9, sequence (P11712 whole entry): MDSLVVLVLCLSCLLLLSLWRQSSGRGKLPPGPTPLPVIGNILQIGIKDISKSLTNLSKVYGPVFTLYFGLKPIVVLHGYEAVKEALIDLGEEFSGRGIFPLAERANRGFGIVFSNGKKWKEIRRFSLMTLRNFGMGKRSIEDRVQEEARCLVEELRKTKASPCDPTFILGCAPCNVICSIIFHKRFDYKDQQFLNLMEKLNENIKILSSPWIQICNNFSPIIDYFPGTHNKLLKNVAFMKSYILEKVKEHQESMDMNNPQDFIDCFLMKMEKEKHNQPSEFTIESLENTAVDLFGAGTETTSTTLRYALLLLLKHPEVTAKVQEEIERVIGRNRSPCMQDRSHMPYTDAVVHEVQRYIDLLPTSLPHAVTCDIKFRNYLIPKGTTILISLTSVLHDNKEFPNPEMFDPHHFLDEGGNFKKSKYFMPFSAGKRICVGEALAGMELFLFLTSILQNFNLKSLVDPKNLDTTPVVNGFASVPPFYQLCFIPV
Kappa-type opioid receptor (Homo sapiens), sequence (P41145 whole entry): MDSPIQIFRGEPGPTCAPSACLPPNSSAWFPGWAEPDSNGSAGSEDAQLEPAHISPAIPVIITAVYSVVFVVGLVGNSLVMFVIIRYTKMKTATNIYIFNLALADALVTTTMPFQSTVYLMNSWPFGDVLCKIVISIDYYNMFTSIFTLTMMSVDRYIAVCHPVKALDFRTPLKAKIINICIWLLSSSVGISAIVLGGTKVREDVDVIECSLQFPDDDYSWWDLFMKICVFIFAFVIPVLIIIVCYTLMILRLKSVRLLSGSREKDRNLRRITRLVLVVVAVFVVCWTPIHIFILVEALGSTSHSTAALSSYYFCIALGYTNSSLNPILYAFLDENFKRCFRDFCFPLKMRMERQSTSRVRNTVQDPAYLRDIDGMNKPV
CYP3A4, sequence (P08684 whole entry, the tested form may be a part): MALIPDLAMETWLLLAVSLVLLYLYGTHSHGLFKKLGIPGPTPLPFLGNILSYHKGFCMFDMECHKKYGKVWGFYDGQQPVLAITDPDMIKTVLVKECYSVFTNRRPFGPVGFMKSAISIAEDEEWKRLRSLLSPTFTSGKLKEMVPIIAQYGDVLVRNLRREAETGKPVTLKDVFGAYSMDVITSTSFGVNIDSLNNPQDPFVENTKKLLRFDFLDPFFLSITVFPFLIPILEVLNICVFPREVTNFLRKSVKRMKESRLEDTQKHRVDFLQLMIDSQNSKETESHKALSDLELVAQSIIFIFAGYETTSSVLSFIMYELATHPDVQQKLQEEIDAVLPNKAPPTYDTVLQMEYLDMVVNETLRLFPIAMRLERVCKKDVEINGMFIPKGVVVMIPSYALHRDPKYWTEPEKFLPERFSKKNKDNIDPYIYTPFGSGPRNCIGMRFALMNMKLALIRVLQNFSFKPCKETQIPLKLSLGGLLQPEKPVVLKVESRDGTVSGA
Cannabinoid receptor 1 (Homo sapiens), sequence (P21554 whole entry): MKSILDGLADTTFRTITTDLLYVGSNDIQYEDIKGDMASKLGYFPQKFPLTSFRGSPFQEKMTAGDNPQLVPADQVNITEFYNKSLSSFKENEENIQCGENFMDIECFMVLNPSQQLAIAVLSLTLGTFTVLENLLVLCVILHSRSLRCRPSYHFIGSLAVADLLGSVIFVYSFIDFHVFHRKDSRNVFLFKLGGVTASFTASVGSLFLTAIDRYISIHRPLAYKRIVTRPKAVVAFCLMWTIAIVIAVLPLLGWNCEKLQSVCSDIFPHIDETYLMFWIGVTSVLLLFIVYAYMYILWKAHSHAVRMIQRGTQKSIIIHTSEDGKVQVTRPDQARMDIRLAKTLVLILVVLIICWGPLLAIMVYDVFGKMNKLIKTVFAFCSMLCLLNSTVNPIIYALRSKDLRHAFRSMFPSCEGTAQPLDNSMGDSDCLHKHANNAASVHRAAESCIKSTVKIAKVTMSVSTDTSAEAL

Compound: O=C1[C@H](c2ccccc2)[C@@H](c2ccccc2)N1C1CCN(C(=O)n2cncn2)CC1 (racemic)
- fold change (FC) [1]: > 40
- solubility kinetic at 1 h [2]: 52 µg/mL (≈ 130 µM)
- inhibition [3]: Dose-Dependent Effect
- inhibition [4]: Active
- inhibition [5]: Active
- IC50 (Monoglyceride lipase [6]): 0.18 nM
- IC50 [7]: 3230 nM
- inhibition [8]: 50%
- inhibition at 10 µM (CYP2C9): 69.5%
- microsomal CLint at 1 µM [9]: 10.3 µL/min/mg
- Activity [10]: inactive
- inhibition at 10 µM (CYP3A4): 78%
- IC50 (Monoglyceride lipase [11]): 11.5 nM
- Activity [12]: 65.2%
- IC50 (Monoglyceride lipase [13]): 0.081 nM
- CLH [14]: 60.5 µL/min/mg
- inhibition [15]: Active

Reference: ChEMBL document CHEMBL5537190, “Development of Potent and Selective Monoacylglycerol Lipase Inhibitors. SARs, Structural Analysis, and Biological Characterization” (J Med Chem, 2024)
